The molecules below were run against T1, α-glucosidase (Saccharomyces cerevisiae, UniProt P53341) (assay: α-Glucosidase kinetic study). Details: Lineweaver–Burk plot; Km increases, Vmax unchanged.
Type: biochemical

T1 sequence (P53341 whole entry): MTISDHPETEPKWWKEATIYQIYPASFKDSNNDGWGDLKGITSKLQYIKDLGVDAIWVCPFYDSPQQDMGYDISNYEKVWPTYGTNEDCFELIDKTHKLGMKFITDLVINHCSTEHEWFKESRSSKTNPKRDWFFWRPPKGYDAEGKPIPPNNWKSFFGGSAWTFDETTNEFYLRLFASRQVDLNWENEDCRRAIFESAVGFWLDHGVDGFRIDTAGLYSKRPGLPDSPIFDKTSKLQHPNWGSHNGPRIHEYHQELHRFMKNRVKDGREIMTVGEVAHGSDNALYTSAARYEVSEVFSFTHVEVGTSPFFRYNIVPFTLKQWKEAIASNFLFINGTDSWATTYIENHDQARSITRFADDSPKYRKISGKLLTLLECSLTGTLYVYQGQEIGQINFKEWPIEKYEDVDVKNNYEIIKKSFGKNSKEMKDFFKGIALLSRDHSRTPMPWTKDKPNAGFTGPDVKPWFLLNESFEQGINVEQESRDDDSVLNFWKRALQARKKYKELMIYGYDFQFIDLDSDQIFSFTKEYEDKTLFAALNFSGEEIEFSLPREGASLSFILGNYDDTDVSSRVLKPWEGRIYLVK

Mode of inhibition | Structure (SMILES)
competitive | Nc1c(-c2ccc(Cl)cc2)nc2ncnn2c1-c1ccc(Cl)cc1 [9s, 5,7-Bis(4-chlorophenyl)-[1,2,4]triazolo[1,5-a]pyrimidin-6-amine]

The molecules below were run against Saccharomyces cerevisiae α-glucosidase (Saccharomyces cerevisiae, UniProt P53341) (assay: α-Glucosidase inhibition assay). Details: not given.
Sequence of Saccharomyces cerevisiae α-glucosidase (P53341 whole entry): as above
Type: biochemical

Structure (SMILES) | IC50 [µM]
Cc1ccc(-c2nc3ncnn3c(-c3ccccc3)c2N)cc1 [9h, 7-Phenyl-5-(p-tolyl)-[1,2,4]triazolo[1,5-a]pyrimidin-6-amine] | 94.52 ± 0.72
Nc1c(-c2ccccc2)nc2ncnn2c1-c1ccc(Cl)cc1 [9c, 7-(4-Chlorophenyl)-5-phenyl-[1,2,4]triazolo[1,5-a]pyrimidin-6-amine] | 56.2 ± 0.68
Cc1ccc(-c2nc3ncnn3c(-c3cccs3)c2N)cc1 [9l, 7-(Thiophen-2-yl)-5-(p-tolyl)-[1,2,4]triazolo[1,5-a]pyrimidin-6-amine] | 151.3 ± 0.56
COc1ccc(-c2c(N)c(-c3ccccc3)nc3ncnn23)cc1 [9b, 7-(4-Methoxyphenyl)-5-phenyl-[1,2,4]triazolo[1,5-a]pyrimidin-6-amine] | 70.85 ± 0.27
COc1ccc(-c2nc3ncnn3c(-c3ccc(OC)cc3)c2N)cc1 [9n, 5,7-Bis(4-methoxyphenyl)-[1,2,4]triazolo[1,5-a]pyrimidin-6-amine] | 52.66 ± 0.3
Nc1c(-c2ccccc2)nc2ncnn2c1-c1cccs1 [9g, 5-Phenyl-7-(thiophen-2-yl)-[1,2,4]triazolo[1,5-a]pyrimidin-6-amine] | 140 ± 1.55
COc1ccc(-c2nc3ncnn3c(-c3ccc(Cl)cc3)c2N)cc1 [9o, 7-(4-Chlorophenyl)-5-(4-methoxyphenyl)-[1,2,4]triazolo[1,5-a]pyrimidin-6-amine] | 37.18 ± 0.23

Other lines, results leading:

IC50 [µM] | Structure (SMILES)
41.5 ± 0.56 | COc1ccc(-c2c(N)c(-c3ccc(Cl)cc3)nc3ncnn23)cc1 [9r, 5-(4-Chlorophenyl)-7-(4-methoxyphenyl)-[1,2,4]triazolo[1,5-a]pyrimidin-6-amine]
65.09 ± 0.38 | Nc1c(-c2ccccc2)nc2ncnn2c1-c1ccc(Br)cc1 [9f, 7-(4-Bromophenyl)-5-phenyl-[1,2,4]triazolo[1,5-a]pyrimidin-6-amine]
58.11 ± 0.34 | Nc1c(-c2ccc(Cl)cc2)nc2ncnn2c1-c1ccccc1 [9q, 5-(4-Chlorophenyl)-7-phenyl-[1,2,4]triazolo[1,5-a]pyrimidin-6-amine]
24.32 ± 0.18 | Nc1c(-c2ccc(Cl)cc2)nc2ncnn2c1-c1ccc(Cl)cc1 [9s, 5,7-Bis(4-chlorophenyl)-[1,2,4]triazolo[1,5-a]pyrimidin-6-amine]
72.4 ± 0.98 | COc1ccc(-c2nc3ncnn3c(-c3ccccc3)c2N)cc1 [9m, 5-(4-Methoxyphenyl)-7-phenyl-[1,2,4]triazolo[1,5-a]pyrimidin-6-amine]
97.02 ± 0.83 | Nc1c(-c2ccccc2)nc2ncnn2c1-c1ccccc1 [9a, 5,7-Diphenyl-[1,2,4]triazolo[1,5-a]pyrimidin-6-amine]

These molecules were tested on α-amylase (assay: α-Amylase inhibition assay). Details: at a concentration of 100 µM, mean ± SD.
Type: biochemical

Inhibition of α-amylase activity (%) | Structure (SMILES)
50.1 ± 0.5 | C[C@H]1O[C@H](O[C@H]2[C@H](O)[C@@H](O)[C@@H](O[C@H]3[C@H](O)[C@@H](O)C(O)O[C@@H]3CO)O[C@@H]2CO)[C@H](O)[C@@H](O)[C@@H]1N[C@H]1C=C(CO)[C@@H](O)[C@H](O)[C@H]1O (stereo partly drawn) [Acarbose]

The molecules below were run against T1, α-glucosidase (assay: Circular dichroism spectroscopy of α-glucosidase secondary structure). Details: CD, α-glucosidase in the presence of 9s.
In short: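 Far-UV CD spectra (190–240 nm) recorded for yeast α-glucosidase alone and for its complex with the test compound. Spectra were deconvoluted into α-helix, β-sheet, β-turn and random-coil fractions, and the complex was compared with native enzyme.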

Random coils content of α-glucosidase [%] | α-Helix content of α-glucosidase [%] | β-Turn content of α-glucosidase [%] | Structure (SMILES)
0 | 41.2 | 51.4 | Nc1c(-c2ccc(Cl)cc2)nc2ncnn2c1-c1ccc(Cl)cc1 [9s, 5,7-Bis(4-chlorophenyl)-[1,2,4]triazolo[1,5-a]pyrimidin-6-amine]

Reference: article PMC12612033 (Scientific Reports, 2025)
